Legend:
[1] = target: Epidermal growth factor receptor (Homo sapiens, UniProt P00533); assay: Inhibition of EGF-stimulated EGFR tyrosine kinase activity using plasma membrane vesicles shed from cultured human A431 carcinoma cells; type: functional, cell-based, A-431
Summary of the method: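 EGFR source: A431 shed membrane vesicles, solubilized in 4% Triton X-100/10% glycerol, 10 μg total protein per reaction. Final buffer: 20 mM HEPES pH 7.4, 15 mM MgCl₂, 4 mM MnCl₂, 0.02% BSA, 5 μM ATP with [γ-³²P]ATP, Glu:Ala:Tyr (6:3:1) copolymer substrate, 250 ng EGF. Run 10 min at room temperature, stopped with cold TCA/pyrophosphate. Filter-bound ³²P counted. IC50 is 50% reduction of incorporation. Autophosphorylation controls included.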

Swiss 3T3 (Mus musculus) = assay: Inhibition of Swiss 3T3 mouse fibroblast proliferation

Sequence of Epidermal growth factor receptor (P00533 whole entry): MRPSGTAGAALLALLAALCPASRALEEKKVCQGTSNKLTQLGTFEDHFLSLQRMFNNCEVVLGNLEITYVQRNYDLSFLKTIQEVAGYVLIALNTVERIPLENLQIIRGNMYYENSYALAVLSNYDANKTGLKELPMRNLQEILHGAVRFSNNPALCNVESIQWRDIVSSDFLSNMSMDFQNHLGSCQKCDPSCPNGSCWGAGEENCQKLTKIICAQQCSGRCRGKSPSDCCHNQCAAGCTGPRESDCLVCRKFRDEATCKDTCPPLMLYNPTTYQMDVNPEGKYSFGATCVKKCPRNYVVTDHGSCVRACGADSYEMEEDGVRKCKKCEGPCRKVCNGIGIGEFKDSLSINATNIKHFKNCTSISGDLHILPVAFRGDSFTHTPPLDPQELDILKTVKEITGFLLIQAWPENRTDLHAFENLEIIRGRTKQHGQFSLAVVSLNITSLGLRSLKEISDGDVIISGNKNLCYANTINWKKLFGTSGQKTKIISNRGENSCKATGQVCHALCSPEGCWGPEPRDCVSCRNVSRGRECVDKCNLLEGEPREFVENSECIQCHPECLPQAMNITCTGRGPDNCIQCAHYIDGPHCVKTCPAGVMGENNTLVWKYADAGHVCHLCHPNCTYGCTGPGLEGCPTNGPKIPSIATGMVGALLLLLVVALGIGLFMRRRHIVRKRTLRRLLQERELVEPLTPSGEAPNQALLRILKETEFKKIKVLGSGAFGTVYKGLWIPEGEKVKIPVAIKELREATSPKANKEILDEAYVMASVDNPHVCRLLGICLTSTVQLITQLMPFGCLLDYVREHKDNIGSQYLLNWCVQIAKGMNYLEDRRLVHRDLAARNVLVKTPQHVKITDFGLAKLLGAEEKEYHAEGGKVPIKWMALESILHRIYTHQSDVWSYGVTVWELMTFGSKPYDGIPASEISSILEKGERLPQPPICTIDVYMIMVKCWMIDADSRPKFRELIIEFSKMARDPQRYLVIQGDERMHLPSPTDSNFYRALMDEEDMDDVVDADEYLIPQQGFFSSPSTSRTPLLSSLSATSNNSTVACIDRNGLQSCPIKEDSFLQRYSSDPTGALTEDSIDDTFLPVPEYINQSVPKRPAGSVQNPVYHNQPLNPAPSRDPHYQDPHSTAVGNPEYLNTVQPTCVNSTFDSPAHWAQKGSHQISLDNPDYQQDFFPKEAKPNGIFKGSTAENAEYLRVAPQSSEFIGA

COC(=O)Cc1c(SSSc2[nH]c3ccccc3c2CC(=O)OC)[nH]c2ccccc12
IC50 [1]: 35 µM
IC50 (Swiss 3T3 (Mus musculus)): 1 µM

O=C(O)CCC1C(S)=Nc2ccccc21 (centres undefined)
IC50 [1]: 1.62 µM
IC50 (Swiss 3T3 (Mus musculus)): 64 µM

COC(=O)CCN1C(=S)C(CCC(=O)OC)(CCC(=O)OC)c2ccccc21
IC50 [1]: > 100 µM

COC(=O)Cc1c(Sc2c(CC(=O)OC)c3ccccc3n2C)n(C)c2ccccc12
IC50 [1]: > 100 µM

COC(=O)Cc1c(SSc2[nH]c3ccccc3c2CC(=O)OC)[nH]c2ccccc12
IC50 (Swiss 3T3 (Mus musculus)): 2.3 µM

Cn1c(SSc2c(CC(=O)O)c3ccccc3n2C)c(CC(=O)O)c2ccccc21
IC50 [1]: 53 µM
IC50 (Swiss 3T3 (Mus musculus)): 36 µM

COC(=O)CCC1C(=S)N(C)c2ccccc21 (centres undefined)
IC50 [1]: > 100 µM

COC(=O)CCCC1C(=S)Nc2ccccc21 (centres undefined)
IC50 [1]: > 100 µM

COC(=O)CCc1c(SSc2[nH]c3ccccc3c2CCC(=O)OC)[nH]c2ccccc12
IC50 [1]: 21 µM
IC50 (Swiss 3T3 (Mus musculus)): 7.4 µM

O=C(O)Cc1c(SSc2[nH]c3ccccc3c2CC(=O)O)[nH]c2ccccc12
IC50 [1]: 10.2 µM
IC50 (Swiss 3T3 (Mus musculus)): > 50 µM

Cn1c(SSc2c(CCC(=O)O)c3ccccc3n2C)c(CCC(=O)O)c2ccccc21
IC50 [1]: 3.1 µM

COC(=O)CCc1c(SSc2c(CCC(=O)OC)c3ccccc3n2C)n(C)c2ccccc12
IC50 [1]: > 100 µM
IC50 (Swiss 3T3 (Mus musculus)): 5.2 µM

COC(=O)Cc1c(SSc2c(CC(=O)OC)c3ccccc3n2C)n(C)c2ccccc12
IC50 [1]: 33 µM

COC(=O)CC1C(=S)N(C)c2ccccc21 (centres undefined)
IC50 [1]: > 100 µM

O=C(O)CCc1c(SSc2[nH]c3ccccc3c2CCC(=O)O)[nH]c2ccccc12
IC50 [1]: 4.2 µM
IC50 (Swiss 3T3 (Mus musculus)): 59 µM

O=CN/C=C/c1cc(O)ccc1O [ERBSTATIN]
IC50 [1]: 2 µM

Cc1cccc2c(CCC(=O)O)c(SSc3[nH]c4c(C)cccc4c3CCC(=O)O)[nH]c12
IC50 [1]: 1.5 µM

COC(=O)CCC1C(S)=Nc2ccccc21 (centres undefined)
IC50 [1]: > 100 µM
IC50 (Swiss 3T3 (Mus musculus)): 16 µM

CN1C(=S)C(CC(=O)O)c2ccccc21 (centres undefined)
IC50 [1]: > 100 µM

O=C(O)Cc1c(SSSc2[nH]c3ccccc3c2CC(=O)O)[nH]c2ccccc12
IC50 (Swiss 3T3 (Mus musculus)): 8 µM

O=C(O)CCCC1C(=S)Nc2ccccc21 (centres undefined)
IC50 [1]: 6.7 µM

COC(=O)CCCC1C(=S)N(C)c2ccccc21 (centres undefined)
IC50 [1]: > 100 µM

O=C(O)CCC1(CCC(=O)O)C(=S)Nc2ccccc21
IC50 [1]: > 100 µM

CN1C(=S)C(CCCC(=O)O)c2ccccc21 (centres undefined)
IC50 [1]: > 100 µM

COC(=O)CC1C(=S)Nc2ccccc21 (centres undefined)
IC50 [1]: 100 µM

COC(=O)CCC1(CCC(=O)OC)C(=S)Nc2ccccc21
IC50 [1]: > 100 µM

Cc1ccc2[nH]c(SSc3[nH]c4ccc(C)cc4c3CCC(=O)O)c(CCC(=O)O)c2c1
IC50 (Swiss 3T3 (Mus musculus)): > 50 µM

COC(=O)CCCc1c(SSc2[nH]c3ccccc3c2CCCC(=O)OC)[nH]c2ccccc12
IC50 [1]: > 100 µM

COC(=O)CCCc1c(SSc2c(CCCC(=O)OC)c3ccccc3n2C)n(C)c2ccccc12
IC50 [1]: > 100 µM
IC50 (Swiss 3T3 (Mus musculus)): 1.8 µM

CN1C(=S)C(CCC(=O)O)c2ccccc21 (centres undefined)
IC50 [1]: 6.7 µM
